Test results as given in ChEMBL document CHEMBL1155110, “Ribose-modified purine nucleosides as ribonucleotide reductase inhibitors. Synthesis, antitumor activity, and molecular modeling of N6-substituted 3'-C-methyladenosine derivatives” (J Med Chem, 2008).

Legend:
K562 [1] = test: Antitumor activity against human K562 cells after 48 hrs by MTS assay; format: functional; settings: K562, 48 h
Outline: (§1)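 Cells grown in RPMI 1640 (K562) or MEM with Earle's salts (HT-29, CaCo-2, MCF-7) plus 10% FBS, 37 °C, 5% CO2; adherent lines trypsinized to single-cell suspension. Log-phase cells plated at about 5000 cells/mL, acclimatized 24 h, then exposed to serial dilutions in triplicate, up to 250 µM, for 48 h. MTS/PMS added 3 h; absorbance 490 nm; GI50 from growth inhibition.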

Caco-2 = test: Antitumor activity against human CaCo2 cells after 48 hrs by MTS assay; format: functional; settings: Caco-2, 48 h; outline: as §1
HT-29 = test: Antitumor activity against human HT29 cells after 48 hrs by MTS assay; format: functional; settings: HT-29, 48 h; outline: as §1
MCF7 = test: Antitumor activity against human MCF7 cells after 48 hrs by MTS assay; format: functional; settings: MCF7, 48 h; outline: as §1
Adenosine receptor A3 = target: T1, Adenosine receptor A3 (Homo sapiens, UniProt P0DMS8); test: Inhibition of human adenosine A3 receptor
T1 sequence (P0DMS8 whole entry): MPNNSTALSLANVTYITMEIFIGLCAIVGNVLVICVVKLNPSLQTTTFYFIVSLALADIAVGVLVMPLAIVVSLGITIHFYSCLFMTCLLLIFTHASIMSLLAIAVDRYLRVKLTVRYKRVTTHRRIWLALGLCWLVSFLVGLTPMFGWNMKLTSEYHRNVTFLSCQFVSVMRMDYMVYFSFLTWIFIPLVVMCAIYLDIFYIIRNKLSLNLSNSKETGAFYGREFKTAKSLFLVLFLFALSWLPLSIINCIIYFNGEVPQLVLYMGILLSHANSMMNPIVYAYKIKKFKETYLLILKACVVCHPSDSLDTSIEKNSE

K562 [2] = test: Growth inhibition of 0.1 uM 1,4-dihydro-2-methyl-6-phenyl-4-(phenylethyl)-3,5-pyridine-dicarboxylic acid 3-ethyl-5-[(3-nitrophenyl) methyl] ester pretreated human K562 cells after 48 hrs by MTS assay; format: functional
K562 [3] = test: Growth inhibition of 1 uM 1,4-dihydro-2-methyl-6-phenyl-4-(phenylethyl)-3,5-pyridine-dicarboxylic acid 3-ethyl-5-[(3-nitrophenyl) methyl] ester pretreated human K562 cells after 48 hrs by MTS assay; format: functional
K562 [4] = test: Growth inhibition of 0.1 uM 1,4-dihydro-2-methyl-6-phenyl-4-(phenylethyl)-3,5-pyridine-dicarboxylic acid 3-ethyl-5-[(3-nitrophenyl) methyl] ester pretreated human K562 cells after 72 hrs by MTS assay; format: functional
K562 [5] = test: Growth inhibition of 1 uM 1,4-dihydro-2-methyl-6-phenyl-4-(phenylethyl)-3,5-pyridine-dicarboxylic acid 3-ethyl-5-[(3-nitrophenyl) methyl] ester pretreated human K562 cells after 72 hrs by MTS assay; format: functional
HL-60 [6] = test: Decrease in intracellular dCTP pool in human HL60 cells at 40 nM relative to control; format: functional; set-up: scale not given: the % may be the effect or the level left
HL-60 [7] = test: Decrease in intracellular dATP pool in human HL60 cells at 40 nM relative to control; set-up: scale not given: the % may be the effect or the level left
HL-60 [8] = test: Decrease in intracellular dATP pool in human HL60 cells at 2.5 uM after 24 hrs relative to control; format: functional; set-up: scale not given: the % may be the effect or the level left
Outline: (§2)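 HL-60 cells in log phase (0.5 × 10^6 per ml) incubated 24 h with drug at 2.5, 5 or 10 µM. dNTPs extracted from 5 × 10^7 cells by trichloroacetic acid lysis, Freon/tri-n-octylamine neutralization, periodate oxidation with methylamine (37 °C, 30 min). Quantified by SAX HPLC in ammonium phosphate pH 3.4 with 2% acetonitrile, UV 280/260 nm; expressed versus untreated control.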

HL-60 [9] = test: Decrease in intracellular dATP pool in human HL60 cells at 5 uM after 24 hrs relative to control; format: functional; set-up: scale not given: the % may be the effect or the level left; outline: as §2
HL-60 [10] = test: Decrease in intracellular dATP pool in human HL60 cells at 10 uM after 24 hrs relative to control; format: functional; set-up: scale not given: the % may be the effect or the level left; outline: as §2

SMILES | GI50 (K562 [1]) | GI50 (Caco-2) | GI50 (HT-29) | GI50 (MCF7) | also measured
C[C@@]1(O)[C@@H](CO)O[C@@H](n2cnc3c(NC4CC4)ncnc32)[C@@H]1O | 73 µM | > 250 µM | > 250 µM | > 250 µM | 
C[C@@]1(O)[C@@H](CO)O[C@@H](n2cnc3c(NCc4ccco4)ncnc32)[C@@H]1O | > 250 µM | > 250 µM | > 250 µM | > 250 µM | 
OC[C@H]1O[C@@H](n2cnc3c(NCc4cccs4)ncnc32)[C@H](O)[C@@H]1O | 3.1 µM | 3.3 µM | 53.4 µM | 51.5 µM | Ki (Adenosine receptor A3): 0.06 µM
C[C@@]1(O)[C@@H](CO)O[C@@H](n2cnc3c(N)ncnc32)[C@@H]1O | 9.4 µM | 23.2 µM | 26.1 µM | 22.4 µM | 
C[C@@]1(O)[C@@H](CO)O[C@@H](n2cnc3c(Nc4cc[nH]n4)ncnc32)[C@@H]1O | > 250 µM | > 250 µM | > 250 µM | > 250 µM | 
C[C@@]1(O)[C@@H](CO)O[C@@H](n2cnc3c(NC4CCCC4)ncnc32)[C@@H]1O | 145 µM | > 250 µM | > 250 µM | > 250 µM | 
OC[C@H]1O[C@@H](n2cnc3c(NC4CCCC4)nc(Cl)nc32)[C@H](O)[C@@H]1O | > 250 µM | > 250 µM | > 250 µM | > 250 µM | 
C[C@@]1(O)[C@@H](CO)O[C@@H](n2cnc3c(NC4CCCCC4)ncnc32)[C@@H]1O | 50 µM | 223 µM | > 250 µM | > 250 µM | 
OC[C@H]1O[C@@H](n2cnc3c(NCc4ccccc4)ncnc32)[C@H](O)[C@@H]1O [N6-BENZYLADENOSINE] | 4.6 µM | 7.4 µM | 22.3 µM | 61 µM | Ki (Adenosine receptor A3): 0.0413 µM; GI50 (K562 [2]): 3.91 µM; GI50 (K562 [3]): 4.17 µM; GI50 (K562 [4]): 2.92 µM; GI50 (K562 [5]): 2.92 µM
Nc1ccn([C@@H]2O[C@H](CO)[C@@H](O)C2(F)F)c(=O)n1 [GEMCITABINE] | 0.32 µM | 0.18 µM | 0.03 µM | 0.01 µM | Activity (HL-60 [6]): 6.1%; Activity (HL-60 [7]): 13.9%
C[C@@]1(O)[C@@H](CO)O[C@@H](n2cnc3c(N[C@@H]4C[C@@H]5CC[C@@H]4C5)ncnc32)[C@@H]1O (racemic) | 32.5 µM | 56 µM | 65.8 µM | 56 µM | Activity (HL-60 [8]): 65%; Activity (HL-60 [9]): 28%; Activity (HL-60 [10]): 10%
C[C@@]1(O)[C@@H](CO)O[C@@H](n2cnc3c(Nc4ccccc4)ncnc32)[C@@H]1O | 98 µM | 246 µM | 137 µM | 207 µM | 
OC[C@H]1O[C@@H](n2cnc3c(N[C@@H]4C[C@@H]5CC[C@@H]4C5)ncnc32)[C@H](O)[C@@H]1O (racemic) | 116 µM | > 250 µM | > 250 µM | > 250 µM | 
C[C@@]1(O)[C@H](O)[C@@H](CO)O[C@H]1n1cnc2c(N)ncnc21 | 16 µM | > 100 µM | > 100 µM | > 100 µM | 
OC[C@H]1O[C@@H](n2cnc3c(NC4CCCC4)ncnc32)[C@H](O)[C@@H]1O [N6-CYCLOPENTYLADENOSINE] | > 250 µM | > 250 µM | > 250 µM | > 250 µM | 
C[C@@]1(O)[C@@H](CO)O[C@@H](n2cnc3c(NC4CCC4)ncnc32)[C@@H]1O | 246 µM | > 250 µM | > 250 µM | > 250 µM | 
C[C@@]1(O)[C@@H](CO)O[C@@H](n2cnc3c(NC4CCCCCC4)ncnc32)[C@@H]1O | 83 µM | > 250 µM | 106 µM | 200 µM | 
OC[C@H]1O[C@@H](n2cnc3c(Nc4ccccc4)ncnc32)[C@H](O)[C@@H]1O [N6-PHENYLADENOSINE] | > 250 µM | > 250 µM | > 250 µM | > 250 µM | 
C[C@@]1(O)[C@@H](CO)O[C@@H](n2cnc3c(NC4CCCC4)nc(Cl)nc32)[C@@H]1O | > 250 µM | > 250 µM | > 250 µM | > 250 µM | 
OC[C@H]1O[C@@H](n2cnc3c(NC4CCCCC4)ncnc32)[C@H](O)[C@@H]1O | > 250 µM | > 250 µM | > 250 µM | > 250 µM | 
C[C@@]1(O)[C@@H](CO)O[C@@H](n2cnc3c(NCc4ccccc4)ncnc32)[C@@H]1O | > 250 µM | > 250 µM | > 250 µM | > 250 µM | 
OC[C@H]1O[C@@H](n2cnc3c(NCc4ccco4)ncnc32)[C@H](O)[C@@H]1O [KINETIN RIBOSIDE] | 3.3 µM | 45.6 µM | 60.2 µM | 45.6 µM | Ki (Adenosine receptor A3): 0.022 µM
C[C@@]1(O)[C@@H](CO)O[C@@H](n2cnc3c(NCc4cccs4)ncnc32)[C@@H]1O | > 250 µM | > 250 µM | > 250 µM | > 250 µM | 
